# Experimental data gathered from unrelated publications.
# Target: LIM domain kinase 2 (LIMK2, Homo sapiens, UniProt P53671)
Structure (SMILES),read-out,technique,tested at,remaining binding [%]
Cc1cnn2ncc(-c3ccnc(N(C)C)n3)c2c1,binding,,1 µM,94
O=C(c1ccc(Nc2ncc(Cl)c(-c3cc4ccccc4s3)n2)cc1)N1CCC(N2CCCC2)CC1,binding,competition with immobilised ligand,1 µM,30
CC1=C(C#N)[C@@H](c2ccc3[nH]nc(C)c3c2)C(C#N)=C(c2ccc(Cl)cc2)N1,cell-free assay,competition with immobilised ligand,1 µM,91.1
COc1ccnn2ncc(-c3ccnc(N(C)C)n3)c12,binding,,1 µM,82
COc1cnc(Nc2cccc(S(N)(=O)=O)c2)nc1N1CCN(c2ccccc2)CC1,binding,competition with immobilised ligand,1 µM,96
CN(C)c1ncc(F)c(-c2cnn3ncccc23)n1,binding,,1 µM,82
c1cncc(-c2cccc(Nc3nccc(NC4CCCCC4)n3)c2)c1,binding,competition with immobilised ligand,10 µM,45
O=C(c1ccc(Nc2nccc(-c3cc4ccccc4s3)n2)cc1)N1CCC(N2CCCC2)CC1,binding,competition with immobilised ligand,1 µM,47
O=C(NCC1CCOCC1)c1n[nH]cc1NC(=O)c1c(F)cccc1F,binding,competition with immobilised ligand,1 µM,97
C[C@@H]1CCN(c2nccc(-c3cnn4ncccc34)n2)C1,binding,,1 µM,87
CN(C)C(=O)Cn1cc(-c2nc(C3(c4ccc(-c5cnc(N)nc5)cc4)CC3)no2)cn1,cell-free assay,competition with immobilised ligand,1 µM,85
Cc1cnc(Nc2ccc(C(=O)N3CCC(N4CCCC4)CC3)cc2)nc1-c1cc2ccccc2s1,binding,competition with immobilised ligand,1 µM,30
COc1cc(-c2cn(C3CCc4c(F)cccc4N(CC(F)(F)F)C3=O)nn2)ccc1-n1cnc(C)c1 (stereo not shown),cell-free assay,competition with immobilised ligand,1 µM,100
CN(C)c1nccc(-c2cnn3ncccc23)n1,binding,,1 µM,97
COc1ncc2cc3ccccc3nc2c1C#N,cell-free assay,competition with immobilised ligand,5 µM,91
N[C@H]1CCN(c2nccc(-c3cnn4ncccc34)n2)C1,binding,,1 µM,100
O=C1NC(c2ccccn2)Sc2ccccc21 (stereo not shown),cell-free assay,competition with immobilised ligand,1 µM,92
C[C@@H](c1ccc(-n2cnc3c(N)ncnc32)cc1)N1CCc2nn(C)c(Cc3ccccc3)c2C1=O,binding,competition with immobilised ligand,0.1 µM,25
CC1=C(C#N)C(c2ccc3c(c2)c(NC(=O)c2ccccc2C)nn3C)C(C#N)=C(C)N1,cell-free assay,competition with immobilised ligand,1 µM,99
Nc1ncc2c(n1)-c1c([nH]c3ccc(C#CC4CC4)cc13)CCCC2,binding,competition with immobilised ligand,1 µM,91
O=S(=O)(NC1CCC(c2cc(F)ccc2F)(S(=O)(=O)c2ccc(Cl)cc2)CC1)C(F)(F)F (stereo not shown),cell-free assay,competition with immobilised ligand,1 µM,87
CN(C)c1nccc(-c2cnc3ncccn23)n1,binding,,1 µM,91
